Results on 14 compounds are retold here after ChEMBL document CHEMBL1156242, “Synthesis of a novel series of diphenolic chromone derivatives as inhibitors of NO production in LPS-activated RAW264.7 macrophages” (Bioorg Med Chem, 2010).

Some results are limits rather than exact numbers.

Experiment [1] concerns RAW264.7. Description: Antiinflammatory activity in LPS-stimulated mouse RAW264.7 cells assessed as inhibition of nitric oxide production after 24 hrs by Griess reagent. In kind it is functional, cell-based. As to conditions: RAW264.7, 24 h. (Nitrite, measured by Griess reagent, commonly stands in for NO production.)
Experiment [2] has as its system RAW264.7. Description: Cytotoxicity against LPS-stimulated mouse RAW264.7 cells after 24 hrs by MTT assay. As to conditions: RAW264.7, 24 h. In kind it is cell-based. The method in brief: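 RAW264.7 in 96-well plates left untreated or exposed to compounds at various concentrations for 24 h. MTT (5 mg/mL) added 4 h before end. Lysis buffer (10% SDS, 50% DMF, pH 7.2) applied 6 h, absorbance read at 570 nm.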
For orientation: Formazan colour is commonly taken as a measure of viable cells.

What is called IC50 is the concentration that inhibits the measured activity by half. In the case of `CS(=O)(=O)Oc1coc2cc(O)cc(O)c2c1=O`, the IC50 in the experiment on RAW264.7 [1] was 53.7 µM; in the experiment with RAW264.7 [2], above 100 µM.

Turning to `O=C(Oc1coc2cc(O)cc(O)c2c1=O)c1ccccc1`, the figures for the IC50 in the experiment with RAW264.7 [1] and in the experiment with RAW264.7 [2] were 86.6 µM and above 100 µM, respectively.

`COc1ccc(C(=O)Oc2coc3cc(O)cc(O)c3c2=O)cc1`: the IC50 was 47.2 µM in the experiment on RAW264.7 [1] and above 100 µM in the experiment with RAW264.7 [2].

Consider `Cc1ccccc1C(=O)Oc1coc2cc(O)cc(O)c2c1=O`, for which the values for the 50% inhibitory concentration (IC50) in the experiment on RAW264.7 [1] and with RAW264.7 [2] were 17 µM and above 100 µM, respectively.

As to `Cc1ccc(S(=O)(=O)Oc2coc3cc(O)cc(O)c3c2=O)cc1`, the concentration for half-maximal inhibition (IC50) was 19.2 µM with RAW264.7 [1] and above 100 µM in the experiment on RAW264.7 [2].

With `O=c1c(CO)coc2cc(O)cc(O)c12`, the IC50 in the experiment with RAW264.7 [1] and in the experiment with RAW264.7 [2] was above 100 µM throughout.

With `O=c1c(O)coc2cc(O)cc(O)c12`, the IC50 in the experiment on RAW264.7 [1] and in the experiment with RAW264.7 [2] was above 100 µM throughout.

As for `CC(=O)Oc1coc2cc(O)cc(O)c2c1=O`, the IC50 in the experiment with RAW264.7 [1] was 60 µM; with RAW264.7 [2] it was above 100 µM.

Take `CCCCC(=O)Oc1coc2cc(O)cc(O)c2c1=O`: the figures for the IC50 in the experiment with RAW264.7 [1] and in the experiment with RAW264.7 [2] were 60.4 µM and above 100 µM, respectively.

`CCCCCCCCC(=O)Oc1coc2cc(O)cc(O)c2c1=O`: the figures for the IC50 with RAW264.7 [1] and in the experiment on RAW264.7 [2] were 62.2 µM and above 100 µM, respectively.

Consider `O=c1cc(-c2ccc(O)cc2)oc2cc(O)cc(O)c12` [APIGENIN], for which the IC50 in the experiment on RAW264.7 [1] was determined as 7.7 µM.

As to `CCn1cc(-c2ccc(O)cc2)c(=O)c2c(O)cc(O)cc21` [AZAISOFLAVONE], the IC50 in the experiment with RAW264.7 [1] was 7.8 µM.

Consider `O=c1c(-c2ccc(O)cc2)coc2cc(O)cc(O)c12` [GENISTEIN], for which the IC50 in the experiment on RAW264.7 [1] worked out at 26 µM.

As to `O=c1cc(-c2ccc(O)c(O)c2)oc2cc(O)cc(O)c12` [LUTEOLIN], the IC50 in the experiment on RAW264.7 [1] amounted to 10.4 µM.
